# ChEMBL document CHEMBL3865824, “New (E)-1-alkyl-1H-benzo[d]imidazol-2-yl)methylene)indolin-2-ones: Synthesis, in vitro cytotoxicity evaluation and apoptosis inducing studies” (Eur J Med Chem, 2016)
# Calls of active or inactive are those of the source. The calls are words filed in the database; no cut-off is given here.
# Experiments:
# [1] = Cell cycle arrest in human MDA-MB-231 cells assessed as accumulation at G0/G1 phase at 1 uM after 24 hrs by propidium iodide staining based FACS analysis (reference value: 50.4 %); format: functional
# In short: (§1)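 MDA-MB-231 at 1×10^6 cells/well treated with 1, 2 or 4 µM for 24 h, with a DMSO control. Cells harvested by trypsin, washed with PBS and fixed in 70% ethanol for 30 min at 4 °C. Stained 15 min at room temperature in the dark with PI buffer containing Triton X and DNase-free RNase A. Analysed by flow cytometry; G0/G1, S and G2/M fractions quantified.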
# MDA-MB-231 [2] = experiment: Induction of apoptosis in human MDA-MB-231 cells assessed as reduction in viable cells at 1 to 4 uM after 24 hrs by phase contrast microscopic analysis; format: functional, cell-based
# In short: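 MDA-MB-231 cells were exposed for 24 h to 1, 2 and 4 μM beside a control. Morphology (shrinkage, deformation, number of viable cells) was examined and photographed by phase contrast microscopy.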
# [3] = Cell cycle arrest in human MDA-MB-231 cells assessed as accumulation at G2/M phase at 4 uM after 24 hrs by propidium iodide staining based FACS analysis (reference value: 26 %); format: functional; in short: as §1
# [4] = Cytotoxicity against human MDA-MB-231 cells assessed as reduction in cell viability after 48 hrs by MTT assay; format: functional, cell-based; details: MDA-MB-231, 48 h
# In short: (§2)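 Cells grown in DMEM or MEM with 10% FBS at 37 °C, 5% CO2. Seeded at 1×10^4 cells/well, incubated 48 h, then exposed to compound for 48 h with vehicle control. MTT (5 mg/mL stock) added for 4 h; formazan dissolved in DMSO, absorbance read at 570 nm. Preliminary screen at 50 µM. Compounds giving >50% inhibition were tested for dose-response curves; IC50 derived by linear regression of % inhibition versus concentration. Mean of three independent experiments in triplicate.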
# MDA-MB-231 [5] = experiment: Induction of superoxide production in human MDA-MB-231 cells after 48 hrs by mitoSOX red-probe based fluorescent microscopic analysis; format: functional, cell-based
# In short: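 Cells were seeded at 1×10^5/well in 24-well plates and left to adhere overnight, then treated at different concentrations (methods: medium removed after 24 h; legend: 48 h treatment). After a PBS wash, cells were loaded with MitoSOX Red in HBSS for 15 min at 37 °C, washed three times with PBS and imaged by fluorescence microscopy against DMSO control.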
# MDA-MB-231 [6] = experiment: Induction of apoptosis in human MDA-MB-231 cells assessed as late apoptotic cells at 2 uM after 24 hrs by Annexin V-FITC/propidium iodide-staining based FACS analysis (reference value: 3.6 %); format: functional
# [7] = Cytotoxicity against […] cells assessed as growth inhibition at 50 uM after 48 hrs by MTT assay relative to control; format: functional; details: Mus musculus, 4T1, 48 h; read-out: GI; in short: as §2
# MDA-MB-231 [8] = experiment: Induction of apoptosis in human MDA-MB-231 cells assessed as increase in Bax expression after 24 hrs by Western blot analysis; format: functional, cell-based
# In short: (§3)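 MDA-MB-231 treated at 1, 2 or 4 µM for 24 h. Whole-cell extracts prepared in RIPA buffer. Blots probed with rabbit anti-caspase-3, anti-Bcl2 and anti-β-actin (1:1000) and anti-Bax (1:500), then HRP secondaries and ECL detection. Membranes stripped and reprobed. Bands quantified by densitometry as fold change versus control. Mean ± SEM, n=3.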
# MDA-MB-231 [9] = experiment: Induction of apoptosis in human MDA-MB-231 cells assessed as formation of condensed nuclei at 1 to 4 uM after 24 hrs by DAPI dye-based fluorescent microscopic analysis; format: functional, cell-based
# In short: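 MDA-MB-231 grown at 1×10^6 cells/well in 6-well plates and treated at 1.0, 2.0 or 4.0 µM for 24 h, with untreated controls. Cells washed twice with PBS, fixed in 4% paraformaldehyde and stained with 10 µg/mL DAPI. Nuclei examined by fluorescence microscopy (excitation 359 nm, emission 461 nm) at 200×.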
# [10] = Cell cycle arrest in human MDA-MB-231 cells assessed as accumulation at S phase at 1 uM after 24 hrs by propidium iodide staining based FACS analysis (reference value: 24.6 %); format: functional; in short: as §1
# MDA-MB-231 [11] = experiment: Induction of apoptosis in human MDA-MB-231 cells assessed as viable cells at 2 uM after 24 hrs by Annexin V-FITC/propidium iodide-staining based FACS analysis (reference value: 89.5 %); format: functional; details: MDA-MB-231, 24 h, read-out: Activity
# MDA-MB-231 [12] = experiment: Induction of apoptosis in human MDA-MB-231 cells assessed as formation of condensed chromatin at 1 uM after 24 hrs by AO/EB-dual staining based fluorescent microscopic analysis; format: functional, cell-based
# In short: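 MDA-MB-231 plated at 1×10^6 cells/mL and treated at 1, 2 or 4 µM, with a DMSO control. Incubation time is given as 48 h in the methods and 24 h in the figure legend. AO and EB added at 10 µg/mL each. Cells viewed within 10 min by fluorescence microscopy (excitation 488 nm, emission 550 nm) at 200×.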
# [13] = Cytotoxicity against human DU145 cells assessed as growth inhibition at 50 uM after 48 hrs by MTT assay relative to control; format: functional; details: DU-145, 48 h, read-out: GI; in short: as §2
# [14] = Cytotoxicity against HGC cells assessed as growth inhibition at 50 uM after 48 hrs by MTT assay relative to control; format: functional; details: Homo sapiens, read-out: GI; in short: as §2
# MDA-MB-231 [15] = experiment: Induction of apoptosis in human MDA-MB-231 cells assessed as necrotic cells at 2 uM after 24 hrs by Annexin V-FITC/propidium iodide-staining based FACS analysis (reference value: 2.8 %); format: functional
# [16] = Cell cycle arrest in human MDA-MB-231 cells assessed as accumulation at S phase at 2 uM after 24 hrs by propidium iodide staining based FACS analysis (reference value: 24.6 %); format: functional; in short: as §1
# MDA-MB-231 [17] = experiment: Induction of apoptosis in human MDA-MB-231 cells assessed as early apoptotic cells after 24 hrs by Annexin V-FITC/propidium iodide-staining based FACS analysis; format: functional, cell-based
# [18] = Cytotoxicity against human PC3 cells assessed as growth inhibition at 50 uM after 48 hrs by MTT assay relative to control; format: functional; details: PC-3, 48 h, read-out: GI; in short: as §2
# MDA-MB-231 [19] = experiment: Induction of apoptosis in human MDA-MB-231 cells assessed as viable cells at 1 uM after 24 hrs by Annexin V-FITC/propidium iodide-staining based FACS analysis (reference value: 89.5 %); format: functional; details: MDA-MB-231, 24 h, read-out: Activity
# MDA-MB-231 [20] = experiment: Induction of apoptosis in human MDA-MB-231 cells assessed as increase in caspase-3 expression after 24 hrs by Western blot analysis; format: functional, cell-based; in short: as §3
# [21] = Selectivity ratio of IC50 for human MCF10A cells to IC50 for human A549 cells; format: ADME, cell-based; details: MCF10A cells versus A549 cells, read-out: Ratio IC50
# MDA-MB-231 [22] = experiment: Inhibition of F-actin polymerization in human MDA-MB-231 cells assessed as disruption of stress fibres at 1 to 4 uM after 12 hrs by rhodamine-phalloidin/hoechst […]-dual staining based confocal microscopic analysis; format: cell-based
# In short: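 MDA-MB-231 cells (1×10^6/well) were grown on coverslips for 24 h, then exposed 12 h to 1, 2 and 4 μM. After a PBS wash and fixation in 4% paraformaldehyde, F-actin was stained with rhodamine-phalloidin and nuclei with Hoechst […]. Slides were mounted in anti-fade reagent and imaged by confocal microscopy (20× objective).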
structure (smiles),measurement,setting,value
CC(C)n1c(/C=C2/C(=O)Nc3ccc(Br)cc32)nc2ccccc21,Activity,[1],57.2%
same,Activity,MDA-MB-231 [2],Active
same,Activity,[3],14.8%
same,IC50,[4],3.26 µM
same,Activity,MDA-MB-231 [5],Dose-dependent effect
same,Activity,MDA-MB-231 [6],4.4%
same,inhibition of growth at 50 µM,[7],> 50%
same,Activity,MDA-MB-231 [8],Dose-dependent effect
same,Activity,MDA-MB-231 [9],Active
same,Activity,[10],20.8%
same,viability at 2 µM,MDA-MB-231 [11],73.6%
same,Activity,MDA-MB-231 [12],Active
same,inhibition of growth at 50 µM,[13],> 50%
same,inhibition of growth at 50 µM,[14],> 50%
same,Activity,MDA-MB-231 [15],3.3%
same,Activity,[16],17.7%
same,Activity,MDA-MB-231 [17],Dose-dependent effect
same,inhibition of growth at 50 µM,[18],> 50%
same,viability at 1 µM,MDA-MB-231 [19],83.3%
same,Activity,MDA-MB-231 [20],Dose-dependent effect
same,selectivity ratio,[21],6.5
same,inhibition,MDA-MB-231 [22],Active
